Screening data from PubChem.
RBBP9 inhibitor = human RBBP9 inhibitors, primary screen, biochemical, fluorescence polarization, FP-Rh probe, HTS | Serine hydrolase RBBP9 (Homo sapiens), O75884 | recombinant RBBP9 | inhibition, % at 7.94 µM | 220,000 tested, 0.2% active | AID 1515, 2009;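 active = inhibition above the campaign mean of all tested compounds plus 3 SD, cut at about 14% in these data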
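Test system: recombinant human RBBP9. Quantity: 2.5 µM RBBP9 dispensing solution, before mixing. Detection: FP readout at 525/598 nm. Reagent: Serine-hydrolase probe FP-Rh, 375 nM pre-mixing. Measure: % inhibition. Control set: DMSO-treated enzyme wells and wells lacking RBBP9. Buffer or medium: Tris-NaCl-Pluronic buffer, pH 8.0. Times: preincubation 30 min plus labeling 45 min at 25 °C.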
PME-1 inh = PME-1 inhibitors via competitive probe labeling, primary screen, biochemical, fluorescence polarization, FP-Rh probe, HTS; inhibition, % at 5.9 µM; Protein phosphatase methylesterase 1 (Homo sapiens), Q9Y570; 320,000 tested, 0.53% active; recombinant PME-1;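 active = inhibition above the campaign mean of all compounds plus 3 SD, cut at about 26% in these data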;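 also: competitive labeling of PME-1 active site by serine hydrolase directed probe; inhibitors block probe labeling so polarization falls and inhibition rises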
Target sequence (Q9Y570 whole entry, looked up): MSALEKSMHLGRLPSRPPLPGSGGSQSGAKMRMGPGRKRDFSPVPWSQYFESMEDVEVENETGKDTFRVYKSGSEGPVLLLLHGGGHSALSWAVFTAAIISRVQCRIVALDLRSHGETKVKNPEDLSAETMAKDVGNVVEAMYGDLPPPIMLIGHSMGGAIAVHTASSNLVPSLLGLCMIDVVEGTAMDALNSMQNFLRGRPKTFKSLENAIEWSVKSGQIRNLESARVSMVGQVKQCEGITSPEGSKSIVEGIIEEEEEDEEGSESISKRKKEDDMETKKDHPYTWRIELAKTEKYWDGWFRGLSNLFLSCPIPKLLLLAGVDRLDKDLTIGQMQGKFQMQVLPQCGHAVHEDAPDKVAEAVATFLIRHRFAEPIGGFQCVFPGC
LYPLA2 inh = LYPLA2 inhibitors, primary screen, counter-screen for PME1 inhibitor project, biochemical, fluorescence polarization, FP-Rh probe ABPP; recombinant LYPLA2; inhibition, % at 5.9 µM; AID 2177, 2009; 320,000 tested, 0.38% active; Acyl-protein thioesterase 2 (Homo sapiens), O95372;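 active = inhibition above the screen-wide mean plus 3 SD, limit set per campaign, cut at about 26% in these data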
LYPLA1 inh = LYPLA1 inhibitors, primary screen, counter-screen for PME1 inhibitor project, biochemical, fluorescence polarization, FP-Rh probe ABPP. recombinant LYPLA1. inhibition, % at 5.9 µM. 320,000 tested, 0.16% active. AID 2174, 2009;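 active = inhibition above the mean of all tested compounds plus 3 SD, set per campaign, cut at about 14% in these data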;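 also: inhibitors block serine hydrolase probe labeling of LYPLA1 so polarization falls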
Target sequence (O75608 whole entry, looked up): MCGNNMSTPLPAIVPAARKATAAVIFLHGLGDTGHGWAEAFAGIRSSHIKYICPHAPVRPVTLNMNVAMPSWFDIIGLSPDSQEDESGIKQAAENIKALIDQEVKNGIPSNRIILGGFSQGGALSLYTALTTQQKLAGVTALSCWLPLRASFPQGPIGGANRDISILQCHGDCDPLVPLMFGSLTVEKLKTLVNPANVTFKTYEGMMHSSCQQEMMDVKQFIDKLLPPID
Fam108B inh = mouse Fam108B serine hydrolase inhibitors, primary screen, counter-screen for RBBP9 inhibitor project, biochemical, fluorescence polarization; recombinant Fam108B, FP-Rh probe fluorescence polarization; inhibition, % at 9.51 µM; 300,000 tested, 0.33% active;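 active = inhibition above the screen mean inhibition plus 3 SD, computed separately per campaign, cut at about 18% in these data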;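 also: inhibitors lower polarization as less probe binds the enzyme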
LYPLA2 conf = LYPLA2 inhibitors, retest, confirmation, counter-screen for PME1 inhibitor project, biochemical, fluorescence polarization, FP-Rh probe ABPP | shares compounds with LYPLA2 inh | recombinant LYPLA2 | inhibition, % at 5.9 µM | 1,100 tested, 72% active | AID 2232, 2010;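 active = mean inhibition across replicates above the hit cutoff set in the primary screen, cut at about 26% in these data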;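 also: blocked labeling of the enzyme by serine hydrolase FP-Rh probe lowers polarization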
LYPLA2 ABPP = LYPLA2 inhibitors in proteome, late-stage follow-up, gel-based competitive ABPP, fluorescence, assay provider; shares compounds with LYPLA2 inh; rhLYPLA2 in mouse brain proteome, gel ABPP FP-Rh; inhibition, % at 20 µM; 150 tested, 30% active; AID 652029, 2013;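 active = inhibition of LYPLA2 enzyme probe labeling above about 50%, limit read from the data; inactive = inhibition below that limit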;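 also: loss of FP-Rh probe labeling of the LYPLA2 gel band measured as band density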
Each line names hits and unclear results; the compound was inactive in the other large screens (follow-up assays come after a bar, where shown). Most compounds without a hit are left out; they make up all but 0.99% or so of the library.

CN(C(=O)CS(=O)(=O)c1cccc(Cl)c1)c1ccccc1	none
Cc1ccc(N/C(C(Cl)=C(Cl)Cl)=C(/Cl)[N+](=O)[O-])c(C)c1	none (no result: PME-1 inh, LYPLA2 inh, LYPLA1 inh, Fam108B inh)
CCCN(CCC)C(=O)c1ccc2c(c1)S(=O)(=O)c1ccccc1C2=O	LYPLA2 inh 31 (no result: RBBP9 inhibitor) | LYPLA2 conf inactive
Oc1c(Br)cc(Br)cc1CNc1ccc(F)cc1	none
COc1ccc(-c2noc3c2-c2nc(-c4ccc(C)cc4)sc2CC3)cc1	LYPLA2 inh 40 (no result: RBBP9 inhibitor) | LYPLA2 conf inactive
c1ccc(CSc2nnc(-c3ccco3)n2Cc2ccco2)cc1	none
CCC(Cc1c(I)cc(I)c(N)c1I)C(=O)O (stereo not drawn)	none (no result: RBBP9 inhibitor)
CCN(CC(=O)NCC(=O)Nc1ccc(Br)cc1C)Cc1ccccc1	none (no result: RBBP9 inhibitor)
CN(C(=O)c1ccc(NC(=O)Cc2ccc(NC(=O)C3CCN(C(=O)C4CCCCC4)CC3)cc2)cc1)C1CC1	none (no result: RBBP9 inhibitor, Fam108B inh)
Cc1ccc(S(=O)(=O)NCCS(=O)(=O)N2CCN(c3ccccc3)CC2)cc1	none (no result: RBBP9 inhibitor)
Cc1cc(S(=O)(=O)Nc2c(C)ccc3nsnc23)ccc1F	none
Cc1onc(-c2ccccc2)c1-c1nnc(CN2CCN(S(=O)(=O)c3ccccc3F)CC2)o1	none (no result: RBBP9 inhibitor, Fam108B inh)
CC[n+]1c(C)cc(C)n1-c1ccccc1	none
CN(C(=O)c1ccc(NC(=O)Cc2ccc(NC(=O)C3CCCN(C(=O)C4CCCC4)C3)cc2)cc1)C1CC1 (stereo not drawn)	LYPLA2 inh 57 (no result: RBBP9 inhibitor, Fam108B inh) | LYPLA2 conf 51 | LYPLA2 ABPP inactive
OCCC1CN(Cc2cccn2-c2cccnc2)CCN1C1CCCCC1 (stereo not drawn)	none
CCn1c(SCC(=O)c2ccc(F)cc2)nnc1-c1ccoc1C	LYPLA2 inh 35 | LYPLA2 conf inactive
Cc1ccc(S(=O)(=O)Nc2ccccc2C(=O)OC(C)C(=O)Nc2ccc3ccccc3c2)cc1[N+](=O)[O-] (stereo not drawn)	none
Cc1ccc(/C=C/C(=O)N2CCN(c3cccc(C(F)(F)F)c3)CC2)cc1	LYPLA2 inh 47.2 | LYPLA2 conf 35.1
NC(=O)c1cc([N+](=O)[O-])ccc1NCc1cccc([N+](=O)[O-])c1	LYPLA2 inh 29 (no result: RBBP9 inhibitor) | LYPLA2 conf 29
Oc1ccc(-c2nccc(-c3cccs3)n2)cc1	none
O=C(NCCNC(=O)c1cc(OCC(F)(F)F)ccc1OCC(F)(F)F)Nc1ccc(OC(F)(F)F)cc1	LYPLA2 inh 25.8 | LYPLA2 conf 35.1
Cc1ccc(NC(=O)C(C)OC(=O)CCC2CCCCC2)cc1 (stereo not drawn)	none (no result: RBBP9 inhibitor)
COc1ccc(C(=O)c2nccc3cc(OC)c(OC)cc23)cc1OC	LYPLA2 inh 26.3 (no result: RBBP9 inhibitor, Fam108B inh) | LYPLA2 conf inactive
O=C1CCC/C(=N/NC(=O)c2ccc(CN3c4cccc5cccc(c45)S3(=O)=O)cc2)C1	LYPLA2 inh 57 | LYPLA2 conf 67
CON=Cc1ccc(N2CCN(C(=O)c3ccc(Cl)cc3Cl)CC2)c([N+](=O)[O-])c1	none (no result: RBBP9 inhibitor, PME-1 inh, LYPLA2 inh, LYPLA1 inh, Fam108B inh) | LYPLA2 ABPP inactive
CN(C(=O)c1ccc(NC(=O)Cc2ccc(NC(=O)C3CCCN(C(=O)C4CCC4)C3)cc2)cc1)C1CC1 (stereo not drawn)	LYPLA2 inh 66 (no result: RBBP9 inhibitor, Fam108B inh) | LYPLA2 conf 61 | LYPLA2 ABPP inactive
CCc1nnc(NC(=O)CSCc2cc(=O)n3ccsc3n2)s1	none (no result: RBBP9 inhibitor)
Cc1cc(N/N=C/c2ccc(O)cc2O)c2ccccc2n1	none (no result: RBBP9 inhibitor)
COc1ccc(N2CCN(C(=O)c3ccc(Br)cc3)CC2)c([N+](=O)[O-])c1	LYPLA2 inh 48 | LYPLA2 conf 56 | LYPLA2 ABPP inactive
COc1ccccc1-c1nnc(N)s1	LYPLA2 inh 28 | LYPLA2 conf inactive
CC(C)N(CCc1ccncc1)C(=S)Nc1ccc(F)c(Cl)c1	none
Cc1ccccc1NC(=O)c1nn(C)c2c1CS(=O)(=O)c1ccccc1-2	LYPLA2 inh 40 (no result: RBBP9 inhibitor) | LYPLA2 conf 46
COc1ccc(-c2noc(CCC(=O)N3CCN(c4cccc(C(F)(F)F)c4)CC3)n2)cc1	LYPLA2 inh 69.0 | LYPLA2 conf 67.1 | LYPLA2 ABPP 70.0
CCN(CC(=O)NCc1ccc(Cl)cc1)C(=O)CCC(=O)c1ccc(F)cc1	none (no result: RBBP9 inhibitor)
COc1ccc(/C=N/NC(=O)c2ccn[nH]2)cc1CN1CCOCC1	none
NCc1cccc(CNc2ccc([N+](=O)[O-])cc2C(N)=O)c1	none (no result: RBBP9 inhibitor)
COc1ccc(N2CCN(C(=O)CCNS(=O)(=O)c3cc(Br)cnc3N)CC2)cc1	LYPLA2 inh 32 (no result: RBBP9 inhibitor) | LYPLA2 conf inactive
COc1cccc(NC(=O)CN2C(=O)COc3ccc(Cl)cc32)c1	LYPLA2 inh 45 | LYPLA2 conf 46
CON=Cc1ccc(N2CCN(C(=O)c3cccc(C(F)(F)F)c3)CC2)c([N+](=O)[O-])c1	none (no result: RBBP9 inhibitor, PME-1 inh, LYPLA2 inh, LYPLA1 inh, Fam108B inh) | LYPLA2 ABPP 88
COc1ccc(NC(=O)CN(c2ccc(OC)cc2)S(=O)(=O)c2ccc(OC)c(OC)c2)cc1	none (no result: RBBP9 inhibitor)
CCCCCCCCCCCCCCCC[n+]1ccc(C(N)=O)cc1	none
COc1ccc(N2CCN(C(=O)CNS(=O)(=O)c3ccc(Br)s3)CC2)cc1	LYPLA2 inh 27 (no result: RBBP9 inhibitor) | LYPLA2 conf 33
O=C(O)c1ccc(/C=N/NC(=O)c2ccc(CN3c4cccc5cccc(c45)S3(=O)=O)cc2)cc1	none
O=C(c1cc(-c2ccc(F)cc2)no1)N1CCN(Cc2ccc3c(c2)OCO3)CC1	LYPLA2 inh 32.8 (no result: RBBP9 inhibitor) | LYPLA2 conf 34.6
COc1cccc(NC(=O)CN2C(=O)CSc3ccc(S(=O)(=O)N4CCC(C)CC4)cc32)c1	none (no result: RBBP9 inhibitor)
CN(C)c1ccc(NC(=O)c2ccc([N+](=O)[O-])cc2Cl)cc1	none
Cc1ccc(CN2CCN(Cc3cnc(N4CCOCC4)s3)CC2CCO)o1 (stereo not drawn)	none
CCCCCCCCOC(=O)CCc1c(C)[nH]c(=S)[nH]c1=O	LYPLA2 inh 39 | LYPLA2 conf 30
CCn1c(=O)c(C(=O)CN2CCN(Cc3ccc4c(c3)OCO4)CC2)c(N)n(Cc2ccccc2)c1=O	LYPLA2 inh 26 | LYPLA2 conf inactive
COc1ccc(-c2noc3c2-c2nc(-c4ccccc4)sc2CC3)cc1	none (no result: RBBP9 inhibitor)
